From ChEMBL document CHEMBL4622830, “Substituted pteridinones as p90 ribosomal S6 protein kinase (RSK) inhibitors: A structure-activity study” (Bioorg Med Chem, 2020)
The source made the active and inactive calls. The calls are words filed in the database; no cut-off is given here.

What was measured:
[1] = test system: MOLM-13; assay: Antiproliferative activity against human MOLM13 assessed as reduction in cell viability incubated for 72 hrs by CellTiter-Glo assay; type: functional, cell-based; conditions: MOLM-13, 72 h
Procedure, shortened: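 CellTiter-Glo viability in MOLM-13 cells seeded at 30,000 per well, treated across 60 µM to 247 nM at 37°C for up to 72 h. Plates equilibrated 30 min at RT, reagent added, shaken 2 min, luminescence read after 10 min. Final DMSO ≤0.5%; n = 3.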

[2] = molecular target: T1, Ribosomal protein S6 kinase alpha-3 (Homo sapiens, UniProt P51812); assay: Inhibition of full length human GST-tagged RSK2 using Ulight-rpS6 as substrate incubated for 1 hr in presence of ATP by TR FRET assay
T1 sequence (P51812 whole entry): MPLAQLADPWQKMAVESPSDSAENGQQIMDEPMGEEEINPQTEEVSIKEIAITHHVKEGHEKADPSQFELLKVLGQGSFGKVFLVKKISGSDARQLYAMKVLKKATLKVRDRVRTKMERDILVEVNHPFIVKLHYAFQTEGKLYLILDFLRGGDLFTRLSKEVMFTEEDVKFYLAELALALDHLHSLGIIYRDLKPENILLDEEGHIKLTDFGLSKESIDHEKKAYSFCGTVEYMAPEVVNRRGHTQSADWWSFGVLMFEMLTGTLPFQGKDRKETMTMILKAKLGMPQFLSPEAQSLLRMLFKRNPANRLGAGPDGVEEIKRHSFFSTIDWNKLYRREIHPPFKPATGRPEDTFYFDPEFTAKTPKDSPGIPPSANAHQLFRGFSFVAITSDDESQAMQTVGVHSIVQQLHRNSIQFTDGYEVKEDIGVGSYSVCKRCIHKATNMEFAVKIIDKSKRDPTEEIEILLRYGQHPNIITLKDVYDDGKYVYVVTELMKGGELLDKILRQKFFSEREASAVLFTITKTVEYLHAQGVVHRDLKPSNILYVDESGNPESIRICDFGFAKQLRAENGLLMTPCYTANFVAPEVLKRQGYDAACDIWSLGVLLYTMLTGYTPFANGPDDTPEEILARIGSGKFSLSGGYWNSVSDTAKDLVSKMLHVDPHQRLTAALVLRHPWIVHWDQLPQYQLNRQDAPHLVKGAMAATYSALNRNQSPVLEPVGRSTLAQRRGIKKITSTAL

[3] = test system: MOLM-13; assay: Antiproliferative activity against human MOLM13 assessed as reduction in cell viability incubated for 72 hrs by CellTox green assay; type: functional, cell-based; conditions: MOLM-13, 72 h
[4] = test system: MOLM-13; assay: Antiproliferative activity against human MOLM13 assessed as reduction in cell viability incubated for 72 hrs by MTS assay; type: functional, cell-based; conditions: MOLM-13, 72 h
[5] = molecular target: T1, Ribosomal protein S6 kinase alpha-3; assay: Inhibition of full length human GST-tagged RSK2 using Ulight-rpS6 as substrate at 10 uM incubated for 1 hr in presence of ATP by TR FRET assay
Procedure, shortened: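 Recombinant RSK2 at 500 pM final with 250 nM ULight-rpS6 (Ser235/236) substrate and 3 μM ATP, in 50 mM HEPES pH 7.5, 10 mM MgCl2, 1 mM EGTA, 2 mM DTT, 0.01% Tween 20. DMSO ≤0.5%. Ran 1 h at room temperature, stopped with 10 mM EDTA. Eu anti-phospho antibody (2 nM) TR-FRET, 665/615 nm ratio read.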

[6] = molecular target: Bromodomain-containing protein 4 (Homo sapiens, UniProt O60885); assay: Binding affinity to BRD4 bromodomain 1 (unknown origin) by ITC assay
[7] = test system: MOLM-13; assay: Antiproliferative activity against human MOLM13 assessed as reduction in cell viability at 0.25 to 60 uM incubated for 24 hrs by CellTox green assay; type: functional, cell-based
Procedure, shortened: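 Cytotoxicity read by CellTox Green: MOLM-13 cells, 60,000 per well, in medium with CellTox Green dye at 1:500, treated over 60 μM to 247 nM at 37°C. Fluorescence (ex 485/em 520 nm) read at 0, 24, 48 and 72 h.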

[8] = test system: MOLM-13; assay: Antiproliferative activity against human MOLM13 assessed as reduction in cell viability at 0.25 to 60 uM incubated for 24 hrs by CellTiter-Glo assay; type: functional, cell-based
Procedure, shortened: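 MOLM-13 cells, 30,000 per well in medium, treated over 60 μM to 247 nM and held at 37°C for 24 to 72 h. Plates equilibrated 30 min at RT, CellTiter-Glo reagent added, shaken 2 min, luminescence read after 10 min at rt. n = 3.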

[9] = test system: MOLM-13; assay: Antiproliferative activity against human MOLM13 assessed as reduction in cell viability at 0.25 to 60 uM incubated for 24 hrs by MTS assay; type: functional, cell-based
Procedure, shortened: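 MOLM-13 cells, 60,000 per well, given compound over 60 μM to 247 nM, incubated at 37°C for 24 to 72 h. CellTiter 96 AQueous One (MTS) reagent added for 3 h, formazan absorbance read at 490 nm. EC50 or percentage values derived.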

[10] = test system: MOLM-13; assay: Antiproliferative activity against human MOLM13 assessed as reduction in cell viability at 60 uM incubated for 72 hrs by MTS assay; type: functional; conditions: MOLM-13, 72 h, read-out: GI
[11] = test system: HEK293; assay: Cytotoxicity in HEK293 cells assessed as reduction in cell viability; type: cell-based; conditions: human
[12] = molecular target: T1, Ribosomal protein S6 kinase alpha-3; assay: Inhibition of RSK2 (unknown origin)
[13] = molecular target: Ribosomal protein S6 kinase alpha-1 (Homo sapiens, UniProt Q15418); assay: Inhibition of RSK1 (unknown origin)
Ribosomal protein S6 kinase alpha-1, sequence (Q15418 whole entry): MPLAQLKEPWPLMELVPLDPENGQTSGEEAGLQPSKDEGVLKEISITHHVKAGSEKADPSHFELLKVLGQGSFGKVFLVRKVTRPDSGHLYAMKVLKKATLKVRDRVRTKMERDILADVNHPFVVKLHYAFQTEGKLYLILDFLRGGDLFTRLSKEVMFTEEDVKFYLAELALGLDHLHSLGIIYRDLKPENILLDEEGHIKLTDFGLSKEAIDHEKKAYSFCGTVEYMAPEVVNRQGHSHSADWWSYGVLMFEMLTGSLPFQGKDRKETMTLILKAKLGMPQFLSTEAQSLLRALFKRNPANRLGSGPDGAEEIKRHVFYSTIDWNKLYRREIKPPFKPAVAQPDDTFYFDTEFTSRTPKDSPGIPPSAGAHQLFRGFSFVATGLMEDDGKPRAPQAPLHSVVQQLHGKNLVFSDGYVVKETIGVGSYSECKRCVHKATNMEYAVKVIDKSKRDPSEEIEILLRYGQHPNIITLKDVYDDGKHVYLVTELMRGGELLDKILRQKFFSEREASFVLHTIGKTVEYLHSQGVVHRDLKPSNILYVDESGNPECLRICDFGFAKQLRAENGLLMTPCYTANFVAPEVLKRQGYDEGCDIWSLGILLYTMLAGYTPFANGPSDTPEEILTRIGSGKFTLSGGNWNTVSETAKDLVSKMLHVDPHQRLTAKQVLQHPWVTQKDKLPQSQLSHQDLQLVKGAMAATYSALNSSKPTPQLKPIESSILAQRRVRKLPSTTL

[14] = molecular target: Ribosomal protein S6 kinase alpha-2 (Homo sapiens, UniProt Q15349); assay: Inhibition of RSK3 (unknown origin)
Ribosomal protein S6 kinase alpha-2, sequence (Q15349 whole entry): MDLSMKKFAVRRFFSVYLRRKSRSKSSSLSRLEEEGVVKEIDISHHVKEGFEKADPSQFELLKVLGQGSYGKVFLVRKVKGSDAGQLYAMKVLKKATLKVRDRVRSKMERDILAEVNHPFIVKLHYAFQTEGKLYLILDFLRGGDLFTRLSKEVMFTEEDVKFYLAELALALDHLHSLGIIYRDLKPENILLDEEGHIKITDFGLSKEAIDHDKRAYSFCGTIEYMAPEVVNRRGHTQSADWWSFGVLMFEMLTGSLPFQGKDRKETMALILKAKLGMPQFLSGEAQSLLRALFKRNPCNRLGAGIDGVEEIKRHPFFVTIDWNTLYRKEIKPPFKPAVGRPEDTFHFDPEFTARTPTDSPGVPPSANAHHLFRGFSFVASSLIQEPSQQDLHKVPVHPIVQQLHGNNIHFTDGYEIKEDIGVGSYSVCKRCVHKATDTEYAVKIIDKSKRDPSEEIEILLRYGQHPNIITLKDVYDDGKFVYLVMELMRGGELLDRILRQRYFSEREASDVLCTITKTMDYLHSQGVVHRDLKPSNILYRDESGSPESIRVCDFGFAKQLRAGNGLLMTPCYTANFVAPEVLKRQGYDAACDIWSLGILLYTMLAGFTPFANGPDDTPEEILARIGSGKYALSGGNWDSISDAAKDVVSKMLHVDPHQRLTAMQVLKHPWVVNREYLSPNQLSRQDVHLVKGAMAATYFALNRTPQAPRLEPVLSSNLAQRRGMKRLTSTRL

SMILES | EC50 [1] [µM] | IC50 [2] [µM] | EC50 [3] [µM] | inhibition [5] [%] | also measured
CC(C)CCN1CC(=O)Nc2cnc(Nc3ccc(O)c(F)c3)nc21 | 2.23 | 0.0383 | 4.64 |  | EC50 [4]: 4.39 µM
CC(C)CCN1c2nc(Nc3ccc(O)c(Cl)c3)ncc2N(C)C(=O)C1C (configuration not stated) |  | 0.0715 |  |  | 
CC(C)CCN1c2nc(Nc3ccc(CO)cc3)ncc2N(C)C(=O)C1C (configuration not stated) |  | 0.739 |  |  | 
Nc1nc(Nc2cc(F)c(O)c(F)c2)ncc1[N+](=O)[O-] |  |  |  | 72 | 
CC(C)CCN1CC(=O)Nc2cnc(Nc3cc(F)c(O)c(F)c3)nc21 | 6.2 | 0.0234 | 6.85 |  | EC50 [4]: 6.82 µM
CC(C)CCN1c2nc(Nc3ccc(O)c(Br)c3)ncc2N(C)C(=O)C1C (configuration not stated) |  | 0.141 |  |  | 
CC(C)CCN1c2nc(Nc3cc(Br)c(O)c(Br)c3)ncc2N(C)C(=O)C1C (configuration not stated) |  |  |  | 78 | 
CC(C)CCN1c2nc(Nc3cc(F)c(O)c(F)c3)ncc2N(C)C(=O)C1C (configuration not stated) | 1.89 |  | 3.41 |  | Kd [6]: 3.5 µM; Activity [7]: Active; EC50 [4]: 2.8 µM; Activity [8]: Active; Activity [9]: Active
CN1CCN(c2ccc(-c3ccncc3-c3cc(F)c(O)c(F)c3)cc2)CC1 | 9.71 |  | 22 |  | inhibition of growth at 60 µM [10]: 75%; Activity [11]: Toxic
CC(C)CCN1c2nc(Nc3cc(Cl)c(O)c(Cl)c3)ncc2N(C)C(=O)C1C (configuration not stated) |  |  |  | 83 | 
CC(C)CCN1c2nc(Nc3ccc(O)cc3)ncc2N(C)C(=O)C1C (configuration not stated) |  | 0.0548 |  |  | 
Nc1cnc(Nc2cc(F)c(O)c(F)c2)nc1N |  |  |  | 38 | 
CC(C)CCN1c2nc(Nc3cc(F)c(O)c(F)c3)ncc2NC(=O)C1C (configuration not stated) | 17.4 | 0.0182 | 18.1 |  | inhibition of growth at 60 µM [10]: 56%; Activity [11]: Toxic
CC(C)CCN1c2nc(Nc3cc(F)cc(F)c3)ncc2N(C)C(=O)C1C (configuration not stated) |  |  |  | 71 | 
COc1c(F)cc(Nc2ncc3c(n2)N(CCC(C)C)C(C)C(=O)N3C)cc1F (configuration not stated) |  |  |  | 43 | 
CC(C)CCN1c2nc(Nc3ccc(O)c(F)c3)ncc2N(C)C(=O)C1C (configuration not stated) | 0.87 | 0.0254 | 3.16 |  | EC50 [4]: 1.69 µM
Oc1c(F)cc(Nc2ncccn2)cc1F |  |  |  | 45 | 
CC(C)CCN1CC(=O)N(C)c2cnc(Nc3ccc(O)c(F)c3)nc21 |  | 0.0247 |  |  | 
CC(C)CCN1CC(=O)N(C)c2cnc(Nc3cc(F)c(O)c(F)c3)nc21 | 1.67 | 0.0176 | 4.54 |  | EC50 [4]: 2.71 µM
CC1Nc2nc(Nc3cc(F)c(O)c(F)c3)ncc2NC1=O (configuration not stated) |  |  |  | 83 | 
Oc1c(F)cc(-c2cnccc2-c2ccc(N3CCOCC3)cc2)cc1F | 19.1 |  | 23.4 |  | inhibition of growth at 60 µM [10]: 79%; IC50 [12]: 0.005 µM; IC50 [13]: 0.006 µM; Activity [11]: Toxic; IC50 [14]: 0.004 µM
